Key:
[1] = Stability in human plasma after 3 hrs; format: ADME, cell-free; conditions: read-out: Stability
Procedure, shortened: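 Compound was added from 10 mM DMSO stock to human plasma at 200 µM final and shaken at 37 °C for up to 24 h. Aliquots were quenched in methanol and centrifuged. The supernatant was diluted with internal standard and analysed by LC/MS/MS in triplicate. Result is given as % parent compound remaining.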

[2] = biological target: Urokinase-type plasminogen activator (Rattus norvegicus, UniProt P29598); test: Inhibition of rat uPA
[3] = biological target: Urokinase-type plasminogen activator (Mus musculus, UniProt P06869); test: Inhibition of mouse uPA
Plasminogen [4] = biological target: Plasminogen (Mus musculus, UniProt P20918); test: Inhibition of mouse plasmin
Plasminogen [5] = biological target: Plasminogen (Rattus norvegicus, UniProt Q01177); test: Inhibition of rat plasmin
Prothrombin [6] = biological target: Prothrombin (Rattus norvegicus, UniProt P18292); test: Inhibition of rat thrombin
[7] = biological target: Tissue-type plasminogen activator (Homo sapiens, UniProt P00750); test: Inhibition of human recombinant tPA
Plasminogen [8] = biological target: Plasminogen (Homo sapiens, UniProt P00747); test: Inhibition of human plasmin
Procedure, shortened: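 Plasmin from human plasma at about 5 mU was preincubated with inhibitor (0–250 µM final) for 15 min at 37 °C. Substrate was S-2366 at 580 µM in Tris pH 7.4. Initial rate was read at 405 nm, in duplicate. IC50 came from a four-parameter logistic fit.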

Prothrombin [9] = biological target: Prothrombin (Homo sapiens, UniProt P00734); test: Inhibition of human thrombin
Procedure, shortened: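 Human plasma thrombin was assayed at 37 °C in Tris pH 8.3. […] Initial rate was read at 405 nm, in duplicate. IC50 was obtained from a four-parameter logistic fit.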

Coagulation factor X = Coagulation factor X (Homo sapiens, UniProt P00742); test: Inhibition of factor 10a
Procedure, shortened: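 Human factor Xa (FX activated with Russell's viper venom) at about 5 mU was preincubated with inhibitor (0–250 µM final) for 15 min at 37 °C. […] IC50 came from a four-parameter logistic fit.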

[10] = Chemical stability assessed as half life of hydrolysis at pH 1; format: physicochemical; conditions: buffer
[11] = Chemical stability assessed as half life of hydrolysis at pH 4; format: physicochemical; conditions: buffer
[12] = Chemical stability assessed as half life of hydrolysis at pH 7.4; format: physicochemical; conditions: buffer
[13] = Chemical stability assessed as half life of hydrolysis at pH 8.8; format: physicochemical; conditions: buffer
[14] = Antitumor activity against Brown Norwegian rat bearing BN472 tumor assessed as reduction of tumor size at 1 mg/kg, ip administered once daily after 4 days of tumor transplantation for 17 to 18 days relative to control; format: functional; parameters: scale not given: the % may be the effect or the level left; conditions: route intraperitoneal
Procedure, shortened: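 Rats bearing orthotopic BN472 breast tumours (grown three days) were dosed i.p. daily from day 4 for 17–18 days at 0.1 or 1 mg/kg. Vehicle-only i.p. controls were included. Tumour size and tumour weight were measured at the end of the treatment period and compared with controls.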

[15] = Antimetastatic activity against Brown Norwegian rat bearing BN472 tumor assessed as decrease in number of lung foci at 0.1 mg/kg, ip administered once daily after 4 days of tumor transplantation for 17 to 18 days relative to control; format: functional; parameters: scale not given: the % may be the effect or the level left; conditions: route intraperitoneal
Procedure, shortened: (§1)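 BN472 breast tumours implanted orthotopically in rats and left to grow three days. From day 4, compounds were given i.p. daily for 17–18 days at 0.1 or 1 mg/kg. Controls received vehicle i.p. only. Lung foci were counted and axillary lymph nodes weighed at the end of treatment. Groups were compared with control at an unadjusted significance level of P 0.05.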

[16] = Antimetastatic activity against Brown Norwegian rat bearing BN472 tumor assessed as reduction of axillary lymph node weight at 0.1 mg/kg, ip administered once daily after 4 days of tumor transplantation for 17 to 18 days relative to control; format: functional; parameters: scale not given: the % may be the effect or the level left; conditions: route intraperitoneal; procedure, shortened: as §1
[17] = Antimetastatic activity against Brown Norwegian rat bearing BN472 tumor assessed as reduction of axillary lymph node weight at 1 mg/kg, ip administered once daily after 4 days of tumor transplantation for 17 to 18 days relative to control; format: functional; parameters: scale not given: the % may be the effect or the level left; conditions: route intraperitoneal; procedure, shortened: as §1
[18] = Antimetastatic activity against Brown Norwegian rat bearing BN472 tumor assessed as reduction of interpectoral lymph node weight at 0.1 mg/kg, ip administered once daily after 4 days of tumor transplantation for 17 to 18 days relative to control; format: functional; parameters: scale not given: the % may be the effect or the level left; conditions: route intraperitoneal
Rattus norvegicus [19] = test: Toxicity in Brown Norwegian rat bearing BN472 tumor assessed as effect on body weight at 0.1 mg/kg, ip administered once daily after 4 days of tumor transplantation for 17 to 18 days relative to control; format: organism-based; parameters: dose 0.1 mg/kg, route intraperitoneal; conditions: in vivo
Procedure, shortened: (§2)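 Orthotopic BN472 breast tumour model in rats. Daily i.p. dosing at 0.1 or 1 mg/kg started on day 4 and ran 17–18 days, with vehicle-only i.p. controls. Side effects were assessed from body weight and the weights of several organs, compared with controls.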

Rattus norvegicus [20] = test: Toxicity in Brown Norwegian rat bearing BN472 tumor assessed as effect on body weight at 1 mg/kg, ip administered once daily after 4 days of tumor transplantation for 17 to 18 days relative to control; format: organism-based; parameters: dose 1 mg/kg, route intraperitoneal; conditions: in vivo; procedure, shortened: as §2
Rattus norvegicus [21] = test: Toxicity in Brown Norwegian rat bearing BN472 tumor assessed as increase in lung weight at 1 mg/kg, ip administered once daily after 4 days of tumor transplantation for 17 to 18 days relative to control; format: organism-based; parameters: dose 1 mg/kg, route intraperitoneal; conditions: in vivo; procedure, shortened: as §2
Rattus norvegicus [22] = test: Toxicity in Brown Norwegian rat bearing BN472 tumor assessed as increase in uterus weight at 1 mg/kg, ip administered once daily after 4 days of tumor transplantation for 17 to 18 days relative to control; format: organism-based; parameters: dose 1 mg/kg, route intraperitoneal; conditions: in vivo; procedure, shortened: as §2
Rattus norvegicus [23] = test: Toxicity in Brown Norwegian rat bearing BN472 tumor assessed as decrease in spleen weight at 1 mg/kg, ip administered once daily after 4 days of tumor transplantation for 17 to 18 days relative to control; format: organism-based; parameters: dose 1 mg/kg, route intraperitoneal; scale not given: the % may be the effect or the level left; conditions: in vivo; procedure, shortened: as §2
Rattus norvegicus [24] = test: Toxicity in Brown Norwegian rat bearing BN472 tumor assessed as increase in spleen weight at 0.1 mg/kg, ip administered once daily after 4 days of tumor transplantation for 17 to 18 days relative to control; format: organism-based; parameters: dose 0.1 mg/kg, route intraperitoneal; conditions: in vivo; procedure, shortened: as §2
Rattus norvegicus [25] = test: Toxicity in Brown Norwegian rat bearing BN472 tumor assessed as decrease in liver weight at 0.1 mg/kg, ip administered once daily after 4 days of tumor transplantation for 17 to 18 days relative to control; format: organism-based; parameters: dose 0.1 mg/kg, route intraperitoneal; scale not given: the % may be the effect or the level left; conditions: in vivo; procedure, shortened: as §2
Rattus norvegicus [26] = test: Toxicity in Brown Norwegian rat bearing BN472 tumor assessed as decrease in liver weight at 1 mg/kg, ip administered once daily after 4 days of tumor transplantation for 17 to 18 days relative to control; format: organism-based; parameters: dose 1 mg/kg, route intraperitoneal; scale not given: the % may be the effect or the level left; conditions: in vivo; procedure, shortened: as §2
Rattus norvegicus [27] = test: Toxicity in Brown Norwegian rat bearing BN472 tumor assessed as increase in kidney weight at 0.1 mg/kg, ip administered once daily after 4 days of tumor transplantation for 17 to 18 days relative to control; format: organism-based; parameters: dose 0.1 mg/kg, route intraperitoneal; conditions: in vivo; procedure, shortened: as §2
Rattus norvegicus [28] = test: Toxicity in Brown Norwegian rat bearing BN472 tumor assessed as increase in kidney weight at 1 mg/kg, ip administered once daily after 4 days of tumor transplantation for 17 to 18 days relative to control; format: organism-based; parameters: dose 1 mg/kg, route intraperitoneal; conditions: in vivo; procedure, shortened: as §2
Rattus norvegicus [29] = test: Toxicity in Brown Norwegian rat bearing BN472 tumor assessed as decrease in adrenal weight at 0.1 mg/kg, ip administered once daily after 4 days of tumor transplantation for 17 to 18 days relative to control; format: organism-based; parameters: dose 0.1 mg/kg, route intraperitoneal; scale not given: the % may be the effect or the level left; conditions: in vivo; procedure, shortened: as §2
[30] = biological target: Urokinase-type plasminogen activator (Homo sapiens, UniProt P00749)

Sequence of Plasminogen (Mus musculus, UniProt P20918) (P20918 98-581 limits assumed): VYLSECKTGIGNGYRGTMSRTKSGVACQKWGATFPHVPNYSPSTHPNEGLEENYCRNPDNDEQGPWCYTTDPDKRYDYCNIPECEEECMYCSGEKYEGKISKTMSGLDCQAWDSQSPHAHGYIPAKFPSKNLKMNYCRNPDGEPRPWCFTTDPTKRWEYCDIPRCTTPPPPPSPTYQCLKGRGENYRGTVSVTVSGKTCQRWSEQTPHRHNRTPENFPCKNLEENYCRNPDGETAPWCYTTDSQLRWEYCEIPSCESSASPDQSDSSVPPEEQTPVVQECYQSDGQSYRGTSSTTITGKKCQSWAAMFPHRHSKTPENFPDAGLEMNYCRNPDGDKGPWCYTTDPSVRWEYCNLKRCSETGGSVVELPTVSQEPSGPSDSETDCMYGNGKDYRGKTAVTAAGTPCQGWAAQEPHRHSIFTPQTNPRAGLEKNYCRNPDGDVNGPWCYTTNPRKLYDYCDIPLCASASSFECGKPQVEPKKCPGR
Sequence of Plasminogen (Mus musculus, UniProt P20918) (P20918 582-812 limits assumed): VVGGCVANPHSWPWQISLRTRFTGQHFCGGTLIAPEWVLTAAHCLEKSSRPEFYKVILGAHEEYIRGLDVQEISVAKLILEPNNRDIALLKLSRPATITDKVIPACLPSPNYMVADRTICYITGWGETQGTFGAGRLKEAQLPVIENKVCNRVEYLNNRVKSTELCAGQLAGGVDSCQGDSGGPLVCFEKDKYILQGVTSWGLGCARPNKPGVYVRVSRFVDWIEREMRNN
Sequence of Plasminogen (Homo sapiens, UniProt P00747) (P00747 97-580 limits assumed): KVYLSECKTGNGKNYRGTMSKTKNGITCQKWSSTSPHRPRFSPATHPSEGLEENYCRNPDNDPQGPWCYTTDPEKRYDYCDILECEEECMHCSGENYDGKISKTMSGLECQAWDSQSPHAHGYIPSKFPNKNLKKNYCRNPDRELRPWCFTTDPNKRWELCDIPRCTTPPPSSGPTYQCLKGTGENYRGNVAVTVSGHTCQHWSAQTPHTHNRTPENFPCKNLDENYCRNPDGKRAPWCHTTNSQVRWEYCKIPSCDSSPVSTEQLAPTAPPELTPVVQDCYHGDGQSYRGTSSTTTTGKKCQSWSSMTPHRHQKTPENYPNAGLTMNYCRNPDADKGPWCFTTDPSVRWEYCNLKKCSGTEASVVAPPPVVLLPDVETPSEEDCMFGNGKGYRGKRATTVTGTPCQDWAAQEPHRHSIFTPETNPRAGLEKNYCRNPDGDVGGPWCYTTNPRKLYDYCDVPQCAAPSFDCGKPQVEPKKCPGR
Sequence of Plasminogen (Homo sapiens, UniProt P00747) (P00747 581-810 limits assumed): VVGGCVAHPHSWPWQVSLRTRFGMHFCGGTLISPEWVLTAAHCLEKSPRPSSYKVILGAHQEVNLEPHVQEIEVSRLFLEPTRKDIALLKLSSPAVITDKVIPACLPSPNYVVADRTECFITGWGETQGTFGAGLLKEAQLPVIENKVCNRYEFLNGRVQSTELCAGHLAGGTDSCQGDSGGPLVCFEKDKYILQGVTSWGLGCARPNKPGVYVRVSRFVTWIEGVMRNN
Sequence of Coagulation factor X (P00742 41-179 limits assumed): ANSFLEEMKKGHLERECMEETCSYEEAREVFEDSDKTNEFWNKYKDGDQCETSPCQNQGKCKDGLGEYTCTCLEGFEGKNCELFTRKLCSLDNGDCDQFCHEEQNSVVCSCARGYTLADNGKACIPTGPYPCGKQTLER
Sequence of Coagulation factor X (P00742 235-488 limits assumed): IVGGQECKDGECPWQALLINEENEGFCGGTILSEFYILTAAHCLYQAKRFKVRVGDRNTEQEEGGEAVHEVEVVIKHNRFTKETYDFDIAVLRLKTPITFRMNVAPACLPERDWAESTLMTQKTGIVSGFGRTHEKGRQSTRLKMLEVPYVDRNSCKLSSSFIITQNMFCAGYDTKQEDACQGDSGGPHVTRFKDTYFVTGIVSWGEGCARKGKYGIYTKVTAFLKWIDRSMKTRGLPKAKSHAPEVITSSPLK
Sequence of Plasminogen (Rattus norvegicus, UniProt Q01177) (Q01177 97-581 limits assumed): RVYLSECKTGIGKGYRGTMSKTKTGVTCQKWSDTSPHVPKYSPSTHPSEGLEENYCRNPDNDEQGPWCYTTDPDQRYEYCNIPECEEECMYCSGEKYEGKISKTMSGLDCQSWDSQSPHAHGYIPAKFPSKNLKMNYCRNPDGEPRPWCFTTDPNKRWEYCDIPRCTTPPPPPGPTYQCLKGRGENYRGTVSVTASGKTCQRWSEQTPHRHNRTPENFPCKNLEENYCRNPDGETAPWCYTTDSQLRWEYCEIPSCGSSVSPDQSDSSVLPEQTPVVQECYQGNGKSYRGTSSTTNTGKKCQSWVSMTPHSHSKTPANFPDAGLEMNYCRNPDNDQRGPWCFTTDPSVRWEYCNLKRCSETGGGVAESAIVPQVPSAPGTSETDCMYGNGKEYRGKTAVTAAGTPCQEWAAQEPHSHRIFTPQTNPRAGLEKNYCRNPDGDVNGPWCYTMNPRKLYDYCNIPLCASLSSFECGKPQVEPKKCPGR
Sequence of Plasminogen (Rattus norvegicus, UniProt Q01177) (Q01177 582-812 limits assumed): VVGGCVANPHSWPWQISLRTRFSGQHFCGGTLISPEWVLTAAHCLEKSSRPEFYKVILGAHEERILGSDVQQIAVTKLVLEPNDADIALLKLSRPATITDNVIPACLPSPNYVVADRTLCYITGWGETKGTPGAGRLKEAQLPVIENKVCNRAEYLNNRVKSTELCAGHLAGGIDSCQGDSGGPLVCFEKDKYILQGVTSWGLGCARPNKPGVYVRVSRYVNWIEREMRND
Sequence of Urokinase-type plasminogen activator (Rattus norvegicus, UniProt P29598) (P29598 20-177 limits assumed): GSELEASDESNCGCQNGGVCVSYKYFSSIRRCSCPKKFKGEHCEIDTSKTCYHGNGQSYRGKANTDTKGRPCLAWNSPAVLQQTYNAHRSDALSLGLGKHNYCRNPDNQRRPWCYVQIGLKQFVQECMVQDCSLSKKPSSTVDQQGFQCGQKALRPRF
Sequence of Urokinase-type plasminogen activator (Rattus norvegicus, UniProt P29598) (P29598 179-432 limits assumed): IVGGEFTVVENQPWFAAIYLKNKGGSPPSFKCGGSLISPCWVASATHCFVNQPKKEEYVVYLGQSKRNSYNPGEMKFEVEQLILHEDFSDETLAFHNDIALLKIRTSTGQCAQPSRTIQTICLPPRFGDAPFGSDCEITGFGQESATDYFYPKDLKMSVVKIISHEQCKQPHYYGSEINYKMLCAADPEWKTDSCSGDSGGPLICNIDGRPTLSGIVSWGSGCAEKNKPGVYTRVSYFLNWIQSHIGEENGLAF
Sequence of Tissue-type plasminogen activator (P00750 whole entry): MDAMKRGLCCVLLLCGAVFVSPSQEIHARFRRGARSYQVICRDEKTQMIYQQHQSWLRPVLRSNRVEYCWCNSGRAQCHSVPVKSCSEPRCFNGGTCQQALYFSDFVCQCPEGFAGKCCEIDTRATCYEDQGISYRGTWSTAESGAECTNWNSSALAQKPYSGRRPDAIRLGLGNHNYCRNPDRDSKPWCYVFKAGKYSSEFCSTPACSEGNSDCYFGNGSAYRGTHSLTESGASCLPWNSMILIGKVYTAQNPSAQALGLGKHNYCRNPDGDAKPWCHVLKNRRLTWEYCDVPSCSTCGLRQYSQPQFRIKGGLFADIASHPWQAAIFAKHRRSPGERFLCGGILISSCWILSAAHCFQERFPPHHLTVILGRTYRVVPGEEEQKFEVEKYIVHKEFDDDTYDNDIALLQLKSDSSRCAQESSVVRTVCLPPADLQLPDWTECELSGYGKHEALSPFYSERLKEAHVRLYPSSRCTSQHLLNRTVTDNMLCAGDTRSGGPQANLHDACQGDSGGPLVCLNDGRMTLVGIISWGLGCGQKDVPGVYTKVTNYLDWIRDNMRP
Sequence of Urokinase-type plasminogen activator (Mus musculus, UniProt P06869) (P06869 21-178 limits assumed): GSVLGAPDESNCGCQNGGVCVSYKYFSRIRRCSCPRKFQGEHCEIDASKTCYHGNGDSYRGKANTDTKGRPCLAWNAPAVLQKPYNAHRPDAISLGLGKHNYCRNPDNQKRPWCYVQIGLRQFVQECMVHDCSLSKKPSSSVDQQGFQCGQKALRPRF
Sequence of Urokinase-type plasminogen activator (Mus musculus, UniProt P06869) (P06869 180-433 limits assumed): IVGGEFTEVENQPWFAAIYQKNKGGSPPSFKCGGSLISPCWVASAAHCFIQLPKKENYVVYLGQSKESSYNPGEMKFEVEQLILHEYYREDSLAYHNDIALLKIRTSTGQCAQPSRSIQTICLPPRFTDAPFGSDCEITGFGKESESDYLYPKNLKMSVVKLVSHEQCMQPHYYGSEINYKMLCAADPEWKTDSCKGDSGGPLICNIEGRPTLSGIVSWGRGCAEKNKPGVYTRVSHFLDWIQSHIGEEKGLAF

## COC(=O)NC(Cc1ccc(NC(=N)N)cc1)P(=O)(Oc1ccc(NC(C)=O)cc1)Oc1ccc(NC(C)=O)cc1 (stereo unspecified)
[1]
  remaining at 3 h: 81%
[2]
  IC50: 24.5 nM
[3]
  IC50: 8 nM
Plasminogen [4]
  IC50: 4.8 µM
Plasminogen [5]
  IC50: 2200 nM
Prothrombin [6]
  IC50: 45 µM
[7]
  IC50: 6.1 µM
Plasminogen [8]
  IC50: 2800 nM
Prothrombin [9]
  IC50: 1130 nM
Coagulation factor X
  IC50: 30 µM
[10]
  half-life: 2100 min
[11]
  half-life: > 14 days
[12]
  half-life: 2.67 days
[13]
  half-life: 180 min
[14]
  Activity: 18%
[15]
  Activity: 42%
[16]
  Activity: 49%
[17]
  Activity: 73%
[18]
  Activity: 3%
Rattus norvegicus [19]
  Activity: 163.5 g
Rattus norvegicus [20]
  Activity: 170.5 g
Rattus norvegicus [21]
  Activity: 7%
Rattus norvegicus [22]
  Activity: 33%
Rattus norvegicus [23]
  Activity: 10%
Rattus norvegicus [24]
  Activity: 3%
Rattus norvegicus [25]
  Activity: 2%
Rattus norvegicus [26]
  Activity: 8%
Rattus norvegicus [27]
  Activity: 7%
Rattus norvegicus [28]
  Activity: 3%
Rattus norvegicus [29]
  Activity: 2%
[30]
  Kapp: 1e+06 M⁻¹ s⁻¹

— ChEMBL document CHEMBL1138351, “Small, potent, and selective diaryl phosphonate inhibitors for urokinase-type plasminogen activator with in vivo antimetastatic properties” (J Med Chem, 2007)
